From ChEMBL document CHEMBL1140702, “New celecoxib derivatives as anti-inflammatory agents” (J Med Chem, 2008)

Tests used:
[1] = test system: Rattus norvegicus; assay: Antiinflammatory activity in Wistar rat assessed as inhibition of carrageenan-induced paw edema at 10 mg/kg, po after 6 hrs relative to celecoxib; type: functional; conditions: for inhibition in vivo at 10 mg/kg: Rattus norvegicus, Wistar, po, 6 h
Summary of the method: (§1)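 Male Wistar rats (140–150 g; n = 6–12/group) given 50 µL of 1% carrageenan subcutaneously into the right hind paw subplantar region. Oral test doses. Edema is the pre- versus post-treatment volume difference (mL), read by water-displacement plethysmometer.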

[2] = test system: Rattus norvegicus; assay: Antiinflammatory activity in Wistar rat assessed as inhibition of carrageenan-induced paw edema at 10 mg/kg, po after 4 hrs relative to celecoxib; type: functional; conditions: for inhibition in vivo at 10 mg/kg: Rattus norvegicus, Wistar, po, 4 h; summary of the method: as §1
[3] = test system: Rattus norvegicus; assay: Antiinflammatory activity in Wistar rat assessed as inhibition of carrageenan-induced paw edema at 10 mg/kg, po after 7 hrs relative to celecoxib; type: functional; conditions: for inhibition in vivo at 10 mg/kg: Rattus norvegicus, Wistar, po, 7 h; summary of the method: as §1
[4] = test system: Rattus norvegicus; assay: Analgesic activity in chronic model Wistar rat assessed as reversal of carrageenan-induced hind paw edema at 10 mg/kg, po after 180 mins by mechanical hyperalgesia test relative to celecoxib; type: functional
Summary of the method: (§2)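 Randall-Selitto test: male Wistar rats (140–190 g; n = 8–12/group), carrageenan injected subcutaneously in the subplantar right hind paw. Basal paw-withdrawal pressure threshold (g) measured before carrageenan, then after oral dosing at 30, 60, 120 and 180 min. Maximal threshold reduction develops 2–3 h post-injection. Analgesia expressed as % reversal of hyperalgesia.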

[5] = test system: Rattus norvegicus; assay: Inhibition of ethanol-induced gastric mucosal damage in Wistar rat assessed as ulcer index at 15 mg/kg, po; type: functional, Gastric mucosa
Summary of the method: (§3)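 After 24 h fasting, male Wistar rats (140–160 g; n = 10) received oral 0.5 mL acidified ethanol (98% ethanol in 200 mmol/l HCl), with oral test doses and methylcellulose vehicle. Stomachs removed 1 h later and scored blind on a 0–4 scale. Lesion index = lesion number × severity. % inhibition calculated against control lesion index.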

[6] = test system: Rattus norvegicus; assay: Inhibition of ethanol-induced gastric mucosal damage in Wistar rat at 30 mg/kg, po; type: functional; conditions: Gastric mucosa; summary of the method: as §3
[7] = test system: Rattus norvegicus; assay: Inhibition of ethanol-induced gastric mucosal damage in Wistar rat assessed as ulcer index at 30 mg/kg, po; type: functional, Gastric mucosa; summary of the method: as §3
[8] = test system: Rattus norvegicus; assay: Analgesic activity in chronic model Wistar rat assessed as reversal of carrageenan-induced hind paw edema at 10 mg/kg, po after 120 mins by mechanical hyperalgesia test relative to celecoxib; type: functional; summary of the method: as §2
[9] = test system: Rattus norvegicus; assay: Analgesic activity in chronic model Wistar rat assessed as reversal of carrageenan-induced hind paw edema at 30 mg/kg, po after 120 mins by mechanical hyperalgesia test relative to celecoxib; type: functional; summary of the method: as §2
[10] = test system: Rattus norvegicus; assay: Analgesic activity in chronic model Wistar rat assessed as reversal of carrageenan-induced hind paw edema at 30 mg/kg, po after 60 mins by mechanical hyperalgesia test relative to celecoxib; type: functional; summary of the method: as §2
[11] = test system: Rattus norvegicus; assay: Antiinflammatory activity in Wistar rat assessed as inhibition of carrageenan-induced paw edema after 4 hrs; type: functional
[12] = test system: Rattus norvegicus; assay: Analgesic activity in chronic model Wistar rat assessed as reversal of carrageenan-induced hind paw edema at 30 mg/kg, po after 30 mins by mechanical hyperalgesia test relative to celecoxib; type: functional; summary of the method: as §2
[13] = test system: Rattus norvegicus; assay: Antiinflammatory activity in Wistar rat assessed as inhibition of carrageenan-induced paw edema
[14] = test system: Rattus norvegicus; assay: Increase in body weight in acetic acid-induced chronic gastric ulcer Wistar rat at 30 mg/kg, po; type: functional, Stomach
Summary of the method: (§4)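 Chronic ulcer (Okabe method): under ether anesthesia, male Wistar rats (150–170 g) had 0.05 mL 20% acetic acid injected into the submucosa of the anterior glandular stomach wall via laparotomy. Oral dosing with methylcellulose vehicle control. Killed after 12 days. Ulcer area taken as length × width (mm²); body-weight change recorded.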

[15] = test system: Rattus norvegicus; assay: Analgesic activity in chronic model Wistar rat assessed as reversal of carrageenan-induced hind paw edema at 10 mg/kg, po after 30 mins by mechanical hyperalgesia test relative to celecoxib; type: functional; summary of the method: as §2
[16] = test system: Rattus norvegicus; assay: Analgesic activity in acute model Wistar rat assessed as reversal of carrageenan-induced hind paw edema at 30 mg/kg, po after 60 mins by mechanical hyperalgesia test relative to celecoxib; type: functional; summary of the method: as §2
[17] = test system: Rattus norvegicus; assay: Analgesic activity in acute model Wistar rat assessed as reversal of carrageenan-induced hind paw edema at 10 mg/kg, po after 60 mins by mechanical hyperalgesia test relative to celecoxib; type: functional; summary of the method: as §2
[18] = test system: Rattus norvegicus; assay: Effect on acetic acid-induced chronic gastric ulcer Wistar rat assessed as area of ulcer at 30 mg/kg, po; type: functional, Stomach; summary of the method: as §4
[19] = test system: Rattus norvegicus; assay: Analgesic activity in acute model Wistar rat assessed as reversal of carrageenan-induced hind paw edema at 10 mg/kg, po after 180 mins by mechanical hyperalgesia test relative to celecoxib; type: functional; summary of the method: as §2
[20] = test system: Rattus norvegicus; assay: Analgesic activity in acute model Wistar rat assessed as reversal of carrageenan-induced hind paw edema at 30 mg/kg, po after 120 mins by mechanical hyperalgesia test relative to celecoxib; type: functional; summary of the method: as §2
[21] = test system: Rattus norvegicus; assay: Analgesic activity in chronic model Wistar rat assessed as reversal of carrageenan-induced hind paw edema at 30 mg/kg, po after 180 mins by mechanical hyperalgesia test relative to celecoxib; type: functional; summary of the method: as §2
[22] = test system: Rattus norvegicus; assay: Inhibition of ethanol-induced gastric mucosal damage in Wistar rat assessed as ulcer index at 60 mg/kg, po; type: functional, Gastric mucosa; summary of the method: as §3
[23] = test system: Rattus norvegicus; assay: Analgesic activity in acute model Wistar rat assessed as reversal of carrageenan-induced hind paw edema at 10 mg/kg, po after 120 mins by mechanical hyperalgesia test relative to celecoxib; type: functional; summary of the method: as §2
[24] = test system: Rattus norvegicus; assay: Analgesic activity in acute model Wistar rat assessed as reversal of carrageenan-induced hind paw edema at 30 mg/kg, po after 180 mins by mechanical hyperalgesia test relative to celecoxib; type: functional; summary of the method: as §2
[25] = test system: Rattus norvegicus; assay: Inhibition of ethanol-induced gastric mucosal damage in Wistar rat at 60 mg/kg, po; type: functional; conditions: Gastric mucosa; summary of the method: as §3
[26] = test system: Rattus norvegicus; assay: Inhibition of ethanol-induced gastric mucosal damage in Wistar rat at 15 mg/kg, po; type: functional; conditions: Gastric mucosa; summary of the method: as §3
[27] = test system: Rattus norvegicus; assay: Analgesic activity in chronic model Wistar rat assessed as reversal of carrageenan-induced hind paw edema at 10 mg/kg, po after 60 mins by mechanical hyperalgesia test relative to celecoxib; type: functional; summary of the method: as §2
[28] = test system: Rattus norvegicus; assay: Increase in body weight in acetic acid-induced chronic gastric ulcer Wistar rat at 2.0 mg/kg, po; type: functional, Stomach; summary of the method: as §4
[29] = test system: Rattus norvegicus; assay: Effect on acetic acid-induced chronic gastric ulcer Wistar rat assessed as area of ulcer at 2.0 mg/kg, po; type: functional, Stomach; summary of the method: as §4

SMILES: Cc1ccc(-c2cc(C(F)(F)F)nn2-c2ccc(S(=O)(=O)NOCCC(=O)[O-])cc2)cc1.[Na+]
- Inhibition [1]: 33.9%
- inhibition in vivo at 10 mg/kg [2]: 32%
- Inhibition [3]: 24.9%

SMILES: Cc1ccc(-c2cc(C(F)(F)F)nn2-c2ccc(S(=O)(=O)NOCC(=O)O)cc2)cc1 [listing 1 of 2 here]
- Inhibition [1]: 21.3%
- Inhibition [2]: 13.1%
- Inhibition [3]: 17.1%

SMILES: CCOC(=O)CONS(=O)(=O)c1ccc(-n2nc(C(F)(F)F)cc2-c2ccc(C)cc2)cc1
- inhibition in vivo at 10 mg/kg [1]: 23.1%
- inhibition in vivo at 10 mg/kg [2]: 13.3%
- inhibition in vivo at 10 mg/kg [3]: 20.6%

SMILES: Cc1ccc(-c2cc(C(F)(F)F)nn2-c2ccc(S(=O)(=O)NO[C@@H](C)C(=O)O)cc2)cc1
- inhibition in vivo at 10 mg/kg [1]: -9.3%
- inhibition in vivo at 10 mg/kg [2]: 0.9%
- inhibition in vivo at 10 mg/kg [3]: -6.3%

SMILES: Cc1ccc(-c2cc(C(F)(F)F)nn2-c2ccc(S(=O)(=O)NO[C@H](C)C(=O)O)cc2)cc1
- inhibition in vivo at 10 mg/kg [1]: 15.3%
- inhibition in vivo at 10 mg/kg [2]: 18.4%
- inhibition in vivo at 10 mg/kg [3]: 6.7%

SMILES: Cc1ccc(-c2cc(C(F)(F)F)nn2-c2ccc(S(=O)(=O)NOCCC(=O)O)cc2)cc1
- Inhibition [1]: 12.8%
- Inhibition [2]: 23.6%
- Inhibition [3]: 11.9%

SMILES: Cc1ccc(-c2cc(C(F)(F)F)nn2-c2ccc(S(=O)(=O)NOCC(=O)O)cc2)cc1 [listing 2 of 2 here]
- inhibition in vivo at 10 mg/kg [1]: 33.2%
- inhibition in vivo at 10 mg/kg [2]: 26%
- inhibition in vivo at 10 mg/kg [3]: 24.7%

SMILES: CCOC(=O)C(C)ONS(=O)(=O)c1ccc(-n2nc(C(F)(F)F)cc2-c2ccc(C)cc2)cc1 (racemic)
- inhibition in vivo at 10 mg/kg [1]: 15.7%
- inhibition in vivo at 10 mg/kg [2]: 23.5%
- inhibition in vivo at 10 mg/kg [3]: 7.3%

SMILES: Cc1ccc(-c2cc(C(F)(F)F)nn2-c2ccc(S(=O)(=O)NOC(C)C(=O)O)cc2)cc1 (racemic; 16)
- Inhibition [1]: 31.1%
- Activity [4]: 20%
- UI [5]: 43
- Inhibition [2]: 41%
- Inhibition [3]: 17.9%
- inhibition in vivo at 30 mg/kg [6]: 43%
- UI [7]: 35
- Activity [8]: 28%
- Activity [9]: 34%
- Activity [10]: 54%
- ED30 [11]: 5.7 mg/kg
- Activity [12]: 42%
- ED30 [13]: 8.4 mg/kg
- Activity [14]: 43 g
- Activity [15]: 23%
- Activity [16]: 89%
- Activity [17]: 24%
- Activity [18]: 2.4 mm2
- Activity [19]: 15%
- Activity [20]: 59%
- Activity [21]: 19%
- UI [22]: 15.8
- Activity [23]: 30%
- Activity [24]: 35%
- inhibition in vivo at 60 mg/kg [25]: 76%
- inhibition in vivo at 15 mg/kg [26]: 35%
- Activity [27]: 22%

SMILES: Cc1ccc(-c2cc(C(F)(F)F)nn2-c2ccc(S(=O)(=O)NOC(C)C(=O)O)cc2)cc1 (racemic; 21)
- inhibition in vivo at 10 mg/kg [1]: 21.8%
- inhibition in vivo at 10 mg/kg [2]: 38.4%
- inhibition in vivo at 10 mg/kg [3]: 16.2%

SMILES: Cc1ccc(-c2cc(C(F)(F)F)nn2-c2ccc(S(N)(=O)=O)cc2)cc1 [CELECOXIB]
- inhibition in vivo at 10 mg/kg [1]: 18.6%
- Activity [4]: 0%
- UI [5]: 80.6
- inhibition in vivo at 10 mg/kg [2]: 24.2%
- inhibition in vivo at 10 mg/kg [3]: 12.3%
- inhibition in vivo at 30 mg/kg [6]: 19%
- UI [7]: 49.4
- Activity [8]: 0%
- Activity [9]: 34%
- Activity [10]: 34%
- ED30 [11]: 23 mg/kg
- Activity [12]: 54%
- ED30 [13]: > 30 mg/kg
- Activity [14]: 32 g
- Activity [15]: 24%
- Activity [16]: 24%
- Activity [17]: 0%
- Activity [18]: 8.2 mm2
- Activity [19]: 0%
- Activity [20]: 3%
- Activity [21]: 26%
- UI [22]: 44.4
- Activity [23]: 0%
- Activity [24]: 0%
- inhibition in vivo at 60 mg/kg [25]: 55%
- inhibition in vivo at 15 mg/kg [26]: 18%
- Activity [27]: 17%

SMILES: COc1ccc2c(c1)c(CC(=O)O)c(C)n2C(=O)c1ccc(Cl)cc1 [INDOMETHACIN]
- Activity [28]: 2 g
- Activity [29]: 39 mm2
